ChEMBL document CHEMBL3272035, “(Vinylaryloxy)acetic acids. A new class of diuretic agents. 1. (Diacylvinylaryloxy)acetic acids” (J Med Chem, 1976)

Columns and labels:
Canis familiaris [1] = assay: Diuretic activity in mongrel trained conscious dog assessed as urine Na+ level per 6 hrs at 1 mg/kg, po as gelatin capsules relative to control
Canis familiaris [2] = assay: Diuretic activity in mongrel dog assessed as urine volume per 6 hrs at 1 mg/kg, po as gelatin capsules relative to control
Canis familiaris [3] = assay: Diuretic activity in mongrel trained conscious dog assessed as urine volume per 6 hrs at 0.4 mg/kg, po as gelatin capsules relative to control
Canis familiaris [4] = assay: Diuretic activity in mongrel dog anesthetized with sodium pentobarbital assessed as urine volume at 1 mg/kg, iv measured after 15 to 45 mins post dose (reference value: 1 to 4 ml/min); format: functional, Canis lupus familiaris
Canis familiaris [5] = assay: Diuretic activity in mongrel dog anesthetized with sodium pentobarbital assessed as urine K+ level at 0.1 mg/kg, iv measured after 15 to 45 mins post dose (reference value: 5 to 104 uequiv/min); format: functional, Canis lupus familiaris
Canis familiaris [6] = assay: Diuretic activity in mongrel dog anesthetized with sodium pentobarbital assessed as urine volume at 0.1 mg/kg, iv measured after 15 to 45 mins post dose (reference value: 1 to 4 ml/min); format: functional, Canis lupus familiaris
Canis familiaris [7] = assay: Diuretic activity in mongrel trained conscious dog assessed as urine K+ level per 6 hrs at 0.4 mg/kg, po as gelatin capsules relative to control
Canis familiaris [8] = assay: Diuretic activity in mongrel dog anesthetized with sodium pentobarbital assessed as urine Na+ level at 0.1 mg/kg, iv measured after 15 to 45 mins post dose (reference value: 4 to 82 uequiv/min); format: functional, Canis lupus familiaris
Canis familiaris [9] = assay: Diuretic activity in mongrel dog assessed as urine K+ level per 6 hrs at 1 mg/kg, po as gelatin capsules relative to control
Canis familiaris [10] = assay: Diuretic activity in mongrel dog anesthetized with sodium pentobarbital assessed as urine K+ level at 1 mg/kg, iv measured after 15 to 45 mins post dose (reference value: 5 to 104 uequiv/min); format: functional, Canis lupus familiaris
Canis familiaris [11] = assay: Diuretic activity in mongrel dog anesthetized with sodium pentobarbital assessed as urine Na+ level at 10 mg/kg, iv measured after 15 to 45 mins post dose (reference value: 4 to 82 uequiv/min); format: functional, Canis lupus familiaris
Canis familiaris [12] = assay: Diuretic activity in mongrel dog anesthetized with sodium pentobarbital assessed as urine volume at 10 mg/kg, iv measured after 15 to 45 mins post dose (reference value: 1 to 4 ml/min); format: functional, Canis lupus familiaris
Canis familiaris [13] = assay: Diuretic activity in mongrel dog anesthetized with sodium pentobarbital assessed as urine K+ level at 10 mg/kg, iv measured after 15 to 45 mins post dose (reference value: 5 to 104 uequiv/min); format: functional, Canis lupus familiaris
Canis familiaris [14] = assay: Diuretic activity in mongrel dog anesthetized with sodium pentobarbital assessed as urine Na+ level at 1 mg/kg, iv measured after 15 to 45 mins post dose (reference value: 4 to 82 uequiv/min); format: functional, Canis lupus familiaris
Canis familiaris [15] = assay: Diuretic activity in mongrel dog anesthetized with sodium pentobarbital assessed as urine Cl- level at 1 mg/kg, iv measured after 15 to 45 mins post dose (reference value: 2 to 64 uequiv/min); format: functional, Canis lupus familiaris
Canis familiaris [16] = assay: Diuretic activity in mongrel dog anesthetized with sodium pentobarbital assessed as urine volume at 25 mg/kg, iv measured after 15 to 45 mins post dose (reference value: 1 to 4 ml/min); format: functional, Canis lupus familiaris
Canis familiaris [17] = assay: Diuretic activity in mongrel dog anesthetized with sodium pentobarbital assessed as urine Cl- level at 10 mg/kg, iv measured after 15 to 45 mins post dose (reference value: 2 to 64 uequiv/min); format: functional, Canis lupus familiaris
Canis familiaris [18] = assay: Diuretic activity in mongrel dog assessed as urine Cl- level per 6 hrs at 1 mg/kg, po as gelatin capsules relative to control
[19] = Half life of the compound in DMF-phosphate buffer at pH 7.4 at 25 degC assessed as SH binding in presence of mercaptoacetic acid; format: physicochemical; conditions: DMF-phosphate buffer with mercaptoacetic acid
In short: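 Minutes for half of a standard amount of compound to react with excess mercaptoacetic acid in DMF-phosphate buffer, pH 7.4, 25°.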

Canis familiaris [20] = assay: Diuretic activity in mongrel dog […] assessed as urine volume per 6 hrs at 3 mg/kg, po as gelatin capsules relative to control; format: functional, Canis lupus familiaris
In short: (§1)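 Conscious trained female mongrel dogs (8–10 kg), fasted overnight after 100 ml water the day before. On test day 250 ml water orally, then 500 ml 1 h later. Bladder emptied 1 h afterwards and compound or placebo given in gelatin capsules. Voided urine from metabolism cages pooled with catheter urine at 6 h; volume and Na+, K+, Cl− measured; geometric means.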

Canis familiaris [21] = assay: Diuretic activity in mongrel dog […] assessed as urine Na+ level per 6 hrs at 3 mg/kg, po as gelatin capsules relative to control; format: functional, Canis lupus familiaris
In short: as §1

Canis familiaris [22] = assay: Diuretic activity in mongrel dog […] assessed as urine K+ level per 6 hrs at 3 mg/kg, po as gelatin capsules relative to control; format: functional, Canis lupus familiaris
In short: as §1

Canis familiaris [23] = assay: Diuretic activity in mongrel dog […] assessed as urine Cl- level per 6 hrs at 3 mg/kg, po as gelatin capsules relative to control; format: functional, Canis lupus familiaris
In short: as §1

Canis familiaris [24] = assay: Diuretic activity in mongrel dog anesthetized with sodium pentobarbital assessed as urine Na+ level at 25 mg/kg, iv measured after 15 to 45 mins post dose (reference value: 4 to 82 uequiv/min); format: functional, Canis lupus familiaris
Canis familiaris [25] = assay: Diuretic activity in mongrel dog anesthetized with sodium pentobarbital assessed as urine K+ level at 25 mg/kg, iv measured after 15 to 45 mins post dose (reference value: 5 to 104 uequiv/min); format: functional, Canis lupus familiaris
Canis familiaris [26] = assay: Diuretic activity in mongrel trained conscious dog assessed as urine Cl- level per 6 hrs at 0.4 mg/kg, po as gelatin capsules relative to control
Canis familiaris [27] = assay: Diuretic activity in mongrel dog […] assessed as urine volume per 6 hrs at 1.27 mg/kg, po as gelatin capsules relative to control; format: functional, Canis lupus familiaris
In short: as §1

Canis familiaris [28] = assay: Diuretic activity in mongrel dog assessed as urine Cl- level per 6 hrs at 1.27 mg/kg, po as gelatin capsules relative to control
Canis familiaris [29] = assay: Diuretic activity in mongrel trained conscious dog assessed as urine Na+ level per 6 hrs at 0.4 mg/kg, po as gelatin capsules relative to control
Canis familiaris [30] = assay: Diuretic activity in mongrel dog assessed as urine K+ level per 6 hrs at 1.27 mg/kg, po as gelatin capsules relative to control
Canis familiaris [31] = assay: Diuretic activity in mongrel dog anesthetized with sodium pentobarbital assessed as urine Cl- level at 0.1 mg/kg, iv measured after 15 to 45 mins post dose (reference value: 2 to 64 uequiv/min); format: functional, Canis lupus familiaris
Canis familiaris [32] = assay: Diuretic activity in mongrel dog assessed as urine Na+ level per 6 hrs at 1.27 mg/kg, po as gelatin capsules relative to control

Row | SMILES | Activity (Canis familiaris [4]) [mL/min] | Activity (Canis familiaris [10]) [uEq/min] | Activity (Canis familiaris [11]) [uEq/min] | Activity (Canis familiaris [12]) [mL/min] | Activity (Canis familiaris [13]) [uEq/min] | Activity (Canis familiaris [14]) [uEq/min] | Activity (Canis familiaris [15]) [uEq/min] | also measured
1 | CC(=O)C(=Cc1ccc(OCC(=O)O)c(Cl)c1Cl)C(C)=O | 19 | 104 | – | – | – | – | – | Activity (Canis familiaris [1]): 30 milliequivalent; Activity (Canis familiaris [2]): 492 mL; Activity (Canis familiaris [3]): 762 mL; Activity (Canis familiaris [5]): 87 uEq/min; Activity (Canis familiaris [6]): 9 mL/min; Activity (Canis familiaris [7]): 6 milliequivalent; Activity (Canis familiaris [8]): 984 uEq/min; Activity (Canis familiaris [9]): 7 milliequivalent
2 | O=C(O)COc1ccc(C=C2C(=O)C=CC2=O)c(Cl)c1Cl | – | – | 213 | 4 | 94 | – | – | –
3 | CC(=O)C(=Cc1ccc(OC(C)C(=O)O)c(Cl)c1Cl)C(C)=O (stereo unspecified) | 8 | 71 | – | – | – | 847 | – | –
4 | CC(=O)C(C(C)=O)C(SCCO)c1ccc(OCC(=O)O)c(Cl)c1Cl (stereo unspecified) | 5 | 80 | – | – | – | 405 | 447 | –
5 | CCC(=O)/C(=C/c1ccc(OCC(=O)O)c(Cl)c1Cl)C(C)=O | 16 | 13 | – | – | – | 2025 | 1936 | –
6 | CC(=O)C(=Cc1ccc(OCC(=O)O)c2ccccc12)C(C)=O | 4 | 104 | – | – | – | 393 | – | –
7 | CSC(c1ccc(OCC(=O)O)c(Cl)c1Cl)C(C(C)=O)C(C)=O (stereo unspecified) | 6 | 78 | – | – | – | 571 | 565 | –
8 | CC(=O)/C(=C\c1ccc(OCC(=O)O)c(Cl)c1Cl)C(=O)c1ccccc1 | – | – | 583 | 6 | 105 | – | – | –
9 | CC(=O)C(=Cc1cc(OCC(=O)O)ccc1Cl)C(C)=O | – | – | – | – | – | – | – | Activity (Canis familiaris [16]): 1 mL/min
10 | CC(=O)C(=Cc1ccc(OCC(=O)O)c(C)c1C)C(C)=O | – | 58 | – | – | – | – | – | –
11 | CCC(=O)C(=Cc1ccc(OCC(=O)O)c(Cl)c1Cl)C(=O)CC | 7 | 68 | – | – | – | 676 | – | –
12 | CC(=O)C(Cc1ccc(OCC(=O)O)c(Cl)c1Cl)C(C)=O | – | – | 198 | 3 | 35 | – | – | Activity (Canis familiaris [17]): 241 uEq/min
13 | O=C(O)COc1ccc(C=C2C(=O)c3ccccc3C2=O)c(Cl)c1Cl | – | – | 118 | 2 | 44 | – | – | Activity (Canis familiaris [17]): 29 uEq/min
14 | CC(=O)C(=Cc1cc(Cl)ccc1OCC(=O)O)C(C)=O | – | – | 94 | 2 | 20 | – | – | –
15 | C=C(CC)C(=O)c1ccc(OCC(=O)O)c(Cl)c1Cl [ETHACRYNIC ACID] | 6 | 52 | 2989 | 22 | 194 | 188 | 244 | Activity (Canis familiaris [18]): 26 milliequivalent; Activity (Canis familiaris [1]): 21 milliequivalent; Activity (Canis familiaris [2]): 560 mL; half-life [19]: < 1 min; Activity (Canis familiaris [20]): 571 mL; Activity (Canis familiaris [21]): 37 milliequivalent; Activity (Canis familiaris [22]): 7 milliequivalent; Activity (Canis familiaris [17]): 3324 uEq/min; Activity (Canis familiaris [9]): 5 milliequivalent; Activity (Canis familiaris [23]): 42 milliequivalent
16 | CC(=O)C(=Cc1ccc(OCC(=O)O)cc1)C(C)=O | – | – | 336 | 4 | 106 | – | – | –
17 | CC(=O)C(=Cc1cc(Cl)cc(Cl)c1OCC(=O)O)C(C)=O | – | – | – | – | – | – | – | Activity (Canis familiaris [24]): 244 uEq/min; Activity (Canis familiaris [16]): 3 mL/min; Activity (Canis familiaris [25]): 50 uEq/min
18 | CC(=O)C(=Cc1ccc(OCC(=O)O)cc1Cl)C(C)=O | 11 | 232 | – | – | – | 1318 | – | –
19 | CC(=O)C(C(C)=O)C(Sc1ccccc1C(=O)O)c1ccc(OCC(=O)O)c(Cl)c1Cl (stereo unspecified) | 7 | 124 | – | – | – | 802 | 913 | –
20 | CC(=O)C(C(C)=O)C(SCC(=O)O)c1ccc(OCC(=O)O)c(Cl)c1Cl (stereo unspecified) | 4 | 178 | – | – | – | 1569 | 1628 | Activity (Canis familiaris [26]): 8 milliequivalent; Activity (Canis familiaris [3]): 575 mL; Activity (Canis familiaris [27]): 750 mL; Activity (Canis familiaris [5]): 173 uEq/min; Activity (Canis familiaris [6]): 13 mL/min; Activity (Canis familiaris [28]): 34 milliequivalent; Activity (Canis familiaris [7]): 3 milliequivalent; Activity (Canis familiaris [8]): 1424 uEq/min; Activity (Canis familiaris [29]): 7 milliequivalent; Activity (Canis familiaris [30]): 6 milliequivalent; Activity (Canis familiaris [31]): 1991 uEq/min; Activity (Canis familiaris [32]): 27 milliequivalent
